Reference: publication PMC5116011 (The Journal of antibiotics, 2016)
≈ marks a conversion by molar mass, not a printed value. Where two headings read alike, the source gives them in different places.

What was measured:
E. faecalis ATCC33186 = test: MIC, microbroth dilution in Mueller-Hinton broth; type: cell-based; conditions: Enterococcus faecalis, ATCC33186, read-out: MIC EF
In short: (§1)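 CLSI broth microdilution in cation-adjusted Mueller-Hinton broth. Inocula were grown from MH agar colonies in MH broth, with a final inoculum of 10^5 CFU/ml. Test compound final range was 200–0.2 µg/ml, incubated 37°C for 18–20 h. MIC was the lowest concentration preventing visible growth. Runs were at least duplicate, and the mean MIC was reported.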

S. pyogenes ATCC700294 = test: MIC, microbroth dilution in Mueller-Hinton broth; type: cell-based; conditions: Streptococcus pyogenes, ATCC700294, read-out: MIC SPy
In short: as §1

S. pneumoniae R6 = test: MIC, microbroth dilution in Mueller-Hinton broth; type: cell-based; conditions: Streptococcus pneumoniae, R6, read-out: MIC SP
In short: as §1

B. anthracis sterne = test: microbe, parasite or virus in culture; type: cell-based; conditions: Bacillus anthracis, read-out: MIC BA
B. subtilis ATCC23857 = test: MIC, microbroth dilution in Mueller-Hinton broth; type: cell-based; conditions: Bacillus subtilis, ATCC23857, read-out: MIC BS
In short: as §1

[1] = test system: S. aureus -ATCC29213 (MSSA); test: MIC, microbroth dilution in Mueller-Hinton broth; type: cell-based; conditions: Staphylococcus aureus, read-out: MIC MSSA
In short: as §1

S. aureus NRS 70 (MRSA) = test: MIC, microbroth dilution in Mueller-Hinton broth; type: cell-based; conditions: Staphylococcus aureus, MRSA|NRS70, read-out: MIC MRSA
In short: as §1

E. coli BW25113 = test: MIC, microbroth dilution in Mueller-Hinton broth; type: cell-based, Escherichia coli; conditions: for MIC EC MH+BP/CCCP: MH broth with 30 µg/ml 2,2′-bipyridyl and 50 µg/ml CCCP; for MIC EC +: with clavulanic acid (6µg/ml); for MIC: Escherichia coli, BW25113, read-out: MIC EC, E. coli BW25113
[2] = test system: E. coli BW25113 ΔtolC derivative JW5503-1; test: MIC, microbroth dilution in Mueller-Hinton broth; type: cell-based, Escherichia coli; conditions: for MIC: Escherichia coli
P. vulgaris ATCC 33420 = test: MIC, microbroth dilution in Mueller-Hinton broth; type: cell-based; conditions: Proteus vulgaris, ATCC33420, read-out: MIC PV
P. mirabilis ATCC 25933 = test: MIC, microbroth dilution in Mueller-Hinton broth; type: cell-based; conditions: Proteus mirabilis, ATCC25933, read-out: MIC PM
P. aeruginosa PA01 = test: MIC, microbroth dilution in Mueller-Hinton broth; type: cell-based, Pseudomonas aeruginosa; conditions: for MIC PA MH+BP/CCCP / MIC PA +: P. aeruginosa PA01; for MIC PA MH+BP/CCCP: MH broth with 30 µg/ml 2,2′-bipyridyl and 50 µg/ml CCCP; for MIC PA +: with clavulanic acid (6µg/ml); for MIC: Pseudomonas aeruginosa
[3] = test system: E. coli BW25113 ΔampC derivative JW4111-2; type: cell-based, Escherichia coli; conditions: for MIC: Escherichia coli, BW25113, read-out: MIC ECΔampC −
[4] = BW25113, read-out: MIC ECΔtolC MH
[5] = BW25113, read-out: MIC ECΔtolC MH+BP

| Compound | MIC (E. faecalis ATCC33186) [µg/mL] | MIC (S. pyogenes ATCC700294) [µg/mL] | MIC (S. pneumoniae R6) [µg/mL] | MIC (B. anthracis sterne) [µg/mL] | MIC (B. subtilis ATCC23857) [µg/mL] | MIC [1] [µg/mL] | MIC (S. aureus NRS 70 (MRSA)) [µg/mL] | MIC EC MH+BP/CCCP (E. coli BW25113; E. coli BW25113) [µg/mL] | MIC EC + (E. coli BW25113; E. coli BW25113) [µg/mL] | MIC (E. coli BW25113; Mueller-Hinton broth (Table 2)) [µg/mL] | MIC [2, 5] [µg/mL] | MIC ECΔtolC MH+BP/CCCP [2] [µg/mL] | MIC ECΔtolC MH+CCCP [2] [µg/mL] | MIC (P. vulgaris ATCC 33420) [µg/mL] | MIC (P. mirabilis ATCC 25933) [µg/mL] | MIC PA MH+BP/CCCP (P. aeruginosa PA01) [µg/mL] | MIC PA + (P. aeruginosa PA01) [µg/mL] | MIC (P. aeruginosa PA01; PA01, read-out: MIC PA) [µg/mL] | MIC (P. aeruginosa PA01; PA01, read-out: MIC PA MH) [µg/mL] | MIC (P. aeruginosa PA01; PA01, read-out: MIC PA MH+BP) [µg/mL] | other results |
| --- | --- | --- | --- | --- | --- | --- | --- | --- | --- | --- | --- | --- | --- | --- | --- | --- | --- | --- | --- | --- | --- |
| CC1(C)SC2C(NC(=O)C(NC(=O)C3=C(O)C(c4ccccc4)NC3=O)c3ccccc3)C(=O)N2C1C(=O)O (stereo not drawn) [Compound 2745] | 12.5 (≈ 22.7 µM) | 0.78 (≈ 1.42 µM) | 0.39 (≈ 0.708 µM) | 6.25 (≈ 11.4 µM) | 3.13 (≈ 5.68 µM) | 0.78 (≈ 1.42 µM) | 25 (≈ 45.4 µM) | 12.5 (≈ 22.7 µM) | 12.5 | 100 (≈ 182 µM) | 1.56 (≈ 2.83 µM) | 0.78 (≈ 1.42 µM) | 1.56 (≈ 2.83 µM) | 12.5 (≈ 22.7 µM) | 3.13 (≈ 5.68 µM) | 12.5 (≈ 22.7 µM) | 25 | 25 (≈ 45.4 µM) | 25 (≈ 45.4 µM) | 50 (≈ 90.8 µM) | MIC ([2]; BW25113, read-out: MIC ECΔtolC): 3.13 µg/mL (≈ 5.68 µM); MIC [2, 4]: 3.13 µg/mL (≈ 5.68 µM); MIC (P. aeruginosa PA01; PA01, read-out: MIC PA MH+CCCP): 12.5 µg/mL (≈ 22.7 µM); MIC (P. aeruginosa PA01; PA01, read-out: MIC PA −): 25 µg/mL (≈ 45.4 µM); MIC [3]: 6.25 µg/mL (≈ 11.4 µM); MIC ECΔampC + [3]: 6.25 µg/mL |
| CC1NC(=O)C(C(=O)NC(C(=O)NC2C(=O)N3C2SC(C)(C)C3C(=O)O)c2ccccc2)=C1O (stereo not drawn) [Compound 2746] | 25 (≈ 51.2 µM) | 0.39 (≈ 0.798 µM) | 0.39 (≈ 0.798 µM) | 1.56 (≈ 3.19 µM) | 3.13 (≈ 6.41 µM) | 1.56 (≈ 3.19 µM) | 50 (≈ 102 µM) | 12.5 (≈ 25.6 µM) | 50 | 200 (≈ 409 µM) | 6.25 (≈ 12.8 µM) | 1.56 (≈ 3.19 µM) | 3.13 (≈ 6.41 µM) | 100 (≈ 205 µM) | 3.13 (≈ 6.41 µM) | 12.5 (≈ 25.6 µM) | 25 | 50 (≈ 102 µM) | 50 (≈ 102 µM) | 50 (≈ 102 µM) | MIC (P. aeruginosa PA01; PA01, read-out: MIC PA MH+CCCP): 12.5 µg/mL (≈ 25.6 µM); MIC (P. aeruginosa PA01; PA01, read-out: MIC PA −): 50 µg/mL (≈ 102 µM); MIC [3]: 50 µg/mL (≈ 102 µM); MIC ECΔampC + [3]: 25 µg/mL |
| CC1(C)SC2C(NC(=O)C(NC(=O)C3=C(O)C4CCCN4C3=O)c3ccccc3)C(=O)N2C1C(=O)O (stereo not drawn) [Compound 2780] | 25 (≈ 48.6 µM) | 0.78 (≈ 1.52 µM) | 0.39 (≈ 0.758 µM) | 1.56 (≈ 3.03 µM) | 0.78 (≈ 1.52 µM) | 0.39 (≈ 0.758 µM) | 50 (≈ 97.2 µM) | 25 (≈ 48.6 µM) | 50 | 200 (≈ 389 µM) | 6.25 (≈ 12.1 µM) | 3.13 (≈ 6.08 µM) | 3.13 (≈ 6.08 µM) | 12.5 (≈ 24.3 µM) | 1.56 (≈ 3.03 µM) | 6.25 (≈ 12.1 µM) | 12.5 | 25 (≈ 48.6 µM) | 25 (≈ 48.6 µM) | 25 (≈ 48.6 µM) | MIC ([2]; BW25113, read-out: MIC ECΔtolC): 6.25 µg/mL (≈ 12.1 µM); MIC [2, 4]: 6.25 µg/mL (≈ 12.1 µM); MIC (P. aeruginosa PA01; PA01, read-out: MIC PA MH+CCCP): 6.25 µg/mL (≈ 12.1 µM); MIC (P. aeruginosa PA01; PA01, read-out: MIC PA −): 25 µg/mL (≈ 48.6 µM); MIC [3]: 12.5 µg/mL (≈ 24.3 µM); MIC ECΔampC + [3]: 3.13 µg/mL |
| CC1(C)SC2C(NC(=O)C(NC(=O)C3=C(O)C4(CC4)NC3=O)c3ccccc3)C(=O)N2C1C(=O)O (stereo not drawn) [Compound 2833] | 12.5 (≈ 25 µM) | 0.78 (≈ 1.56 µM) | < 0.2 | 1.56 (≈ 3.12 µM) | 0.39 (≈ 0.779 µM) | < 0.2 | 25 (≈ 49.9 µM) | 6.25 (≈ 12.5 µM) | 12.5 | 100 (≈ 200 µM) | 1.56 (≈ 3.12 µM) | 0.78 (≈ 1.56 µM) | 1.56 (≈ 3.12 µM) | 100 (≈ 200 µM) | 6.25 (≈ 12.5 µM) | 12.5 (≈ 25 µM) | 6.25 | 25 (≈ 49.9 µM) | 25 (≈ 49.9 µM) | 25 (≈ 49.9 µM) | MIC ([2]; BW25113, read-out: MIC ECΔtolC): 3.13 µg/mL (≈ 6.25 µM); MIC [2, 4]: 3.13 µg/mL (≈ 6.25 µM); MIC (P. aeruginosa PA01; PA01, read-out: MIC PA MH+CCCP): 12.5 µg/mL (≈ 25 µM); MIC [3]: 12.5 µg/mL (≈ 25 µM); MIC ECΔampC + [3]: 6.25 µg/mL |
| CC1(C)SC2C(NC(=O)C(NC(=O)C3=C(O)C(Cc4ccc([N+](=O)[O-])cc4)NC3=O)c3ccccc3)C(=O)N2C1C(=O)O (stereo not drawn) [Compound 2835] | 25 (≈ 41 µM) | 0.78 (≈ 1.28 µM) | < 0.2 | 3.13 (≈ 5.13 µM) | < 0.2 | < 0.2 | 25 (≈ 41 µM) | 12.5 (≈ 20.5 µM) | 6.25 | 100 (≈ 164 µM) | 1.56 (≈ 2.56 µM) | 0.78 (≈ 1.28 µM) | 1.56 (≈ 2.56 µM) | 25 (≈ 41 µM) | 25 (≈ 41 µM) | 12.5 (≈ 20.5 µM) | 6.25 | 25 (≈ 41 µM) | 25 (≈ 41 µM) | 25 (≈ 41 µM) | MIC ([2]; BW25113, read-out: MIC ECΔtolC): 3.13 µg/mL (≈ 5.13 µM); MIC [2, 4]: 3.13 µg/mL (≈ 5.13 µM); MIC (P. aeruginosa PA01; PA01, read-out: MIC PA MH+CCCP): 12.5 µg/mL (≈ 20.5 µM); MIC ECΔampC + [3]: 12.5 µg/mL |
| CC1(C)SC2C(NC(=O)C(NC(=O)C3=C(O)C(Cc4ccc(O)cc4)NC3=O)c3ccccc3)C(=O)N2C1C(=O)O (stereo not drawn) [Compound 2918] | 25 (≈ 43.1 µM) | 1.56 (≈ 2.69 µM) | 0.39 (≈ 0.672 µM) | 6.25 (≈ 10.8 µM) | 3.13 (≈ 5.39 µM) | 0.78 (≈ 1.34 µM) | 50 (≈ 86.1 µM) | 6.25 (≈ 10.8 µM) | 12.5 | 6.25 to 12.5 (≈ 10.8 to 21.5 µM) | 1.56 (≈ 2.69 µM) | 0.78 (≈ 1.34 µM) | 0.78 (≈ 1.34 µM) | 6.25 (≈ 10.8 µM) | 6.25 (≈ 10.8 µM) | 6.25 (≈ 10.8 µM) | 6.25 | 50 (≈ 86.1 µM) | 50 (≈ 86.1 µM) | 25 (≈ 43.1 µM) | MIC EC (E. coli BW25113; E. coli BW25113, Mueller-Hinton broth (Table 2)): 6.25 µg/mL (≈ 10.8 µM); MIC ([2]; BW25113, read-out: MIC ECΔtolC): 6.25 µg/mL (≈ 10.8 µM); MIC [2, 4]: 1.56 µg/mL (≈ 2.69 µM); MIC (P. aeruginosa PA01; PA01, read-out: MIC PA MH+CCCP): 6.25 µg/mL (≈ 10.8 µM); MIC ECΔampC + [3]: 6.25 µg/mL |
